Measurements gathered from unrelated publications.
Target: Serine/threonine-protein kinase PAK 4 (PAK4, Homo sapiens, UniProt O96013)

| Compound | assay | conditions | remaining binding [%] |
| --- | --- | --- | --- |
| CS(=O)(=O)NCC[C@H](NC(=O)c1cncc2c1cnn2-c1ccc(F)cc1)c1ccnc(S(C)(=O)=O)c1 | cell-free assay, competition with immobilised ligand | 1 µM | 100 |
| CCN1CCN(Cc2ccc(C(=O)Nc3ccc(C)c(Oc4ccc5c(c4)CC(=O)N5)c3)cc2C(F)(F)F)CC1 | binding, competition with immobilised ligand | 1 µM | 100 |
| C[C@@H]1CN(c2ccc3ncc(-c4ccc5[nH]nc(C6CC6)c5c4)n3n2)C[C@H](C)O1 | binding, competition with immobilised ligand | 0.5 µM | 83 |
| CNC(=O)[C@@H]1CC[C@@H](n2c(-c3ccc4cnccc4c3)nc3ccc(C(=O)NCc4cccc(C(N)=O)c4)cc32)C1 | binding, competition with immobilised ligand | 1 µM | 100 |
| O=C(NCc1ncc(C(F)(F)F)cc1Cl)c1ccc2c(c1)C1(CCS(=O)(=O)CC1)[C@H](C1CC1)N2S(=O)(=O)c1ccc(F)cc1 | cell-free assay, competition with immobilised ligand | 1 µM | 100 |
| Cc1cnn2ncc(-c3ccnc(N(C)C)n3)c2c1 | binding | 1 µM | 100 |
| O=C(c1ccc(Nc2ncc(Cl)c(-c3ccc(Cl)s3)n2)cc1)N1CCC(N2CCCC2)CC1 | binding, competition with immobilised ligand | 1 µM | 53 |
| N[C@H]1CCN(c2nccc(-c3cnn4ncccc34)n2)C1 | binding | 1 µM | 88 |
| COc1ncc2cc3ccccc3nc2c1C#N | cell-free assay, competition with immobilised ligand | 5 µM | 97 |
| C[C@H]1CCN(c2nccc(-c3cnn4ncccc34)n2)C1 | binding | 1 µM | 95 |
| CN1CCN(c2cnc3c(C4CCN(C(=O)c5ccc(OC(F)(F)F)cc5N)CC4)ncnc3c2)CC1 | cell-free assay, competition with immobilised ligand | 1 µM | 91 |
| CN(c1nccc(-c2cnn3ncccc23)n1)C1CC1 | binding | 1 µM | 100 |
| COc1cnc(Nc2cccc(S(N)(=O)=O)c2)nc1N1CCN(c2ccccc2)CC1 | binding, competition with immobilised ligand | 1 µM | 95 |
| CS(=O)(=O)c1cc(C2(NC(=O)c3cncc4c3cnn4-c3ccc(F)cc3)CC2)ccn1 | cell-free assay, competition with immobilised ligand | 1 µM | 100 |
| CC(C)(C)c1ccc(-c2nc(CBr)nn2-c2cccc(O)c2)cc1 | cell-free assay, competition with immobilised ligand | 10 µM | 87 |
| F[C@@H]1CCN(c2nccc(-c3cnn4ncccc34)n2)C1 | binding | 1 µM | 100 |
| O=C(NC[C@@H]1[C@H]2CN(C(=O)OCc3cc(C(F)(F)F)cc(C(F)(F)F)c3)C[C@@H]12)c1ccc2[nH]nnc2c1 | cell-free assay, competition with immobilised ligand | 1 µM | 100 |
| c1cnn2ncc(-c3ccnc(N4CCC45COC5)n3)c2c1 | binding | 1 µM | 96 |
| O=C(O)c1cc(-c2ccc(C3CCNCC3)cc2)c2ccc(-c3ccc(C(F)(F)F)cc3)cc2c1 | cell-free assay, competition with immobilised ligand | 1 µM | 100 |
| O=C(Nc1c[nH]nc1C(=O)NC1CCNCC1)c1cc(F)cc(F)c1 | binding, competition with immobilised ligand | 1 µM | 100 |
| O=C(c1ccc(Nc2nccc(-c3cc4ccccc4s3)n2)cc1)N1CCC(N2CCCC2)CC1 | binding, competition with immobilised ligand | 1 µM | 81 |
| Cc1nc(C2CCN(C(=O)c3ccc(OC(F)(F)F)cc3N)CC2)c2ncc(N3CCN(C)CC3)cc2n1 | cell-free assay, competition with immobilised ligand | 1 µM | 100 |
| COc1ccnn2ncc(-c3ccnc(N(C)C)n3)c12 | binding | 1 µM | 85 |
| O=C(NCCCN1CCOCC1)c1ccc(Nc2ncc(Cl)c(-c3ccc(Cl)s3)n2)cc1 | binding, competition with immobilised ligand | 1 µM | 89 |
| C[C@@H](c1ccc(-n2cnc3c(N)ncnc32)cc1)N1CCc2nn(C)c(Cc3ccccc3)c2C1=O | binding, competition with immobilised ligand | 0.1 µM | 100 |
